Active and inactive are the calls of the source. The rule behind the calls is not given here.
Test system: DNA
Assay: Binding affinity to calf thymus DNA assessed as DNA intercalation at 50 uM by fluorescence spectrophotometry
Assay type: nucleic-acid assay
Conditions: Bos taurus
Method in brief: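 Fluorescence titration: increasing ct-DNA added to compound in phosphate buffer (pH 7.0); decrease in emission band at 500 nm monitored; binding constant derived from titration data by Benesi–Hildebrand method.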

Activity: Active
SMILES: CN(C)CCN1C(=O)c2cccc3cc(N)cc(c23)C1=O

Reference: ChEMBL document CHEMBL2424551, “Synthesis, in vitro evaluation and molecular modelling of naphthalimide analogue as anticancer agents” (2013)
